# An excerpt weighted towards active compounds, which were near 4% of everything screened.
# Insulin prom inh: TRM-6 insulin promoter activity inhibition | TRM-6 cells (human fetal islet line), insulin promoter-eGFP reporter, imaging; reporter expression induced with tamoxifen | inhibition, % at 2 µM | hit rate 0.9% among 130,000 | AID 1273;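 active = inhibition above the mean plus 3 SD, with well images judged a real hit on visual review, cut at about 60% in these data, passing the limit was not always enough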
# Mdm2 ligase inh: blocks human Mdm2 ubiquitin ligase activity | signal enhancement, % at 5 µM | Q00987 | cell-based MDM2 ubiquitination luciferase reporter, 2 h; 0 = plate control, 100 = twice control, blank-subtracted | hit rate 0.11% among 210,000 | AID 1230;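 active = signal enhancement of 30% or more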;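 also: luminescence tracks abundance of the self-degrading MDM2-luciferase fusion protein; higher signal means inhibition of MDM2 E3 ligase activity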
# Target sequence (Q00987 whole entry, looked up, the tested form may be a part): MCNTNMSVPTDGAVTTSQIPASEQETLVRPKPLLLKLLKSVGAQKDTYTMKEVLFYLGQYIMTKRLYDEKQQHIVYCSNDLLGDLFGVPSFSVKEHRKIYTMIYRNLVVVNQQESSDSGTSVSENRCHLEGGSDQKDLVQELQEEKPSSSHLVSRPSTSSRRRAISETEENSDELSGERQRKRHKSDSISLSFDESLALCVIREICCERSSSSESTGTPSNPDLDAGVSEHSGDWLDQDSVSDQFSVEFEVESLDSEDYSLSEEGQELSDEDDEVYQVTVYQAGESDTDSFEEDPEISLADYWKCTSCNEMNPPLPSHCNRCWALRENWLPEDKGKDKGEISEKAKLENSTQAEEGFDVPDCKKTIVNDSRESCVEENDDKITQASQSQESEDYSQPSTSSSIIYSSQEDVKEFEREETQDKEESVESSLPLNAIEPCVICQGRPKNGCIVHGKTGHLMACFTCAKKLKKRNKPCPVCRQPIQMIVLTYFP
#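 System: stable MDM2–luciferase fusion reporter cells / Input: 2000 cells seeded into each well / Schedule: 4 h settle plus 2 h compound, 37 °C / Compound: single-point 5 µM / Buffer or medium: cells held in DMEM / Benchmarks: control and blank well means / Evaluation: percent signal gain over controls, blank-subtracted / Measured by: luciferase luminescence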
# Measles CPE: protection of cells from measles virus; AID 841; Measles virus-infected cells, CPE protection, absorbance; protection (pct of control), % at 4 µM; hit rate 1.5% among 140,000; in the data active = protection mostly above about 24%, no sharp cut-off; inactive = mostly below about 26%
# Yeast life ext: extends the lifespan of yeast; S. cerevisiae growth with nicotinamide, OD615; deaD strain in restrictive glucose medium; inhibition of the nicotinamide effect, % at 10 µM; hit rate 0.68% among 130,000; AID 775;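 active = inhibition above a set limit, placed 3 SD over the median of all compounds, cut at about 26% in these data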;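 also: 0% = nicotinamide-treated wells and 100% = cells grown without nicotinamide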
#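 Test system: DeaD-strain S. cerevisiae / Buffer or medium: restrictive glucose medium / Also added: nicotinamide 1.5 mM / Doses: one concentration, 10 µM, DMSO 0.25% / Schedule: 48 h at 30 °C / Signal: OD615 measurement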
# BB579 growth dn: reduces growth of yeast BB579 in restrictive medium; S. cerevisiae BB579 growth, OD615, 48 h; inhibition, % at 10 µM; hit rate 0.51% among 140,000; AID 804;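 active = inhibition above a set limit, 3 SD over the mean compound inhibition, cut at about 44% in these data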
#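 Test system: DeaD yeast strain BB579 / Buffer or medium: restrictive glucose-based CSMM-D medium / Doses: single 10 µM dose / Schedule: 4 h cell preincubation, 48 h compound exposure, 30 °C humidified / Technique: culture absorbance at 615 nm / Controls: amphotericin B positive control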
# RAM inhibit: yeast RAM network inhibition; hit rate 1.8% among 190,000; inhibition, % at 50 µM; S. cerevisiae dse1pr::URA3 reporter, 5-FOA growth OD615, 2 d; analog-sensitive cbk1-as2 kinase mutant strain; AID 868;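 active = inhibition above a set limit, 3 SD over mean compound inhibition, cut at about 8.4% in these data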;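 also: 0% = DMSO-only wells with no growth and 100% = 10 µM 1-NA-PP1 full growth; inhibition rescues growth on 5-FOA so higher OD means more RAM inhibition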
# * hit, by the source's call; i = inactive; · = not tested or not shown.
SMILES,Insulin prom inh,Mdm2 ligase inh,Measles CPE,Yeast life ext,BB579 growth dn,RAM inhibit
Cc1cccc(COCCN2CCN(S(=O)(=O)c3ccccc3)CCC2=O)c1,·,16,·,·,·,·
COc1ccc(CCNC(=O)c2cccnc2)cc1,41,-23,11,-12,-54,0
Cc1ccc2nc3sc(C(=O)Nc4c(C)[nH]c(=O)[nH]c4=O)c(N)c3cc2c1,·,-17,35,6,-18,8
O=C(Nc1ccc(Br)cc1)c1ccco1,i,-13,3,-11,-69,0
COc1cc(S(=O)(=O)Nc2ccc(C)cc2)ccc1N=Cc1c(C)[nH]n(-c2ccccc2)c1=O,72*,9,2,4,-37,6
Cc1ccc(C(CC(=O)c2ccc(Cl)cc2)C(=O)O)cc1 (stereo not given),31,22,·,·,·,1
O=C(NCc1ccc(Cl)s1)c1cc(COc2c(F)cccc2F)on1,20,-17,·,·,·,9.1*
CCCCNC(=S)NNC(=O)c1nn(C)cc1Cl,-6,4,2,·,-8,1
Cc1cccc(OCCC(=O)Nc2ccc(S(=O)(=O)N3CCCC3)cc2)c1,7,-13,23,-7,-23,4
CSc1ncccc1C(=O)OCc1cccc([N+](=O)[O-])c1,·,-8,·,·,·,5
COc1ccc(N2CCN(C(=O)CSc3nnc4c(C)cc5ccc(C)c(C)c5n34)CC2)cc1,35,6,50*,-20,-35,0
CC(CNC(=O)C(C)C)NC(=O)C(C)C (stereo not given),17,2,27*,-7,-31,2
O=C(NC(C(=O)N/N=C/c1ccccn1)c1n[nH]c(=O)c2ccccc12)c1ccccc1 (stereo not given),·,-11,·,·,·,·
CC(C)(C)NC(=O)C1Cc2ccccc2CN1 (stereo not given),-45,-36,·,·,·,1
Fc1ccc(NC(=S)NCCN2CCOCC2)c(F)c1F,16,-10,·,·,·,2
CC(=O)c1ccc(N=Cc2c(O)n(-c3cc(Cl)ccc3N3CCOCC3)c(=O)c3ccccc23)cc1,46,-14,3,-3,-28,8.6*
CC1=[N+](C)N(c2ccccc2)C(=O)C1N=Cc1c(Cl)cccc1Cl (stereo not given),·,-6,31,35*,-8,0
COc1cc2c(cc1OC)CN(C(=O)c1ccco1)CC2,-11,35*,·,·,·,2
COc1ccnc(Oc2ccc(C)cc2)c1C#N,3,-1,67*,-21,-48,0
COC(=O)c1cc(=O)n(-c2ccc(C(F)(F)F)cc2)[nH]1,·,-6,·,·,·,·
O=C(CCSc1ccccc1Cl)Nc1cccc([N+](=O)[O-])c1,6,9,26,-6,-60,8.9*
c1ccc(Cn2nnc3c(N4CCc5ccccc5C4)ncnc32)cc1,82*,8,16,-10,-40,8
CCOC(=O)c1cccc(NC(=S)NCc2ccc(C)cc2)c1,·,-19,·,·,·,2
c1ccc(CSc2ncnc3c2cnn3Cc2ccccc2)cc1,28,-6,4,-10,2,1
Cc1cccnc1Nc1nc(-c2ccccn2)cs1,-143,-31,5,-15,95*,1
SMILES,Insulin prom inh,Mdm2 ligase inh,Measles CPE,Yeast life ext,BB579 growth dn,RAM inhibit
NC(=O)N1c2ccccc2C=Cc2ccccc21,9,·,2,1,-28,1
Cc1cccc(N(C(=O)c2csnn2)C(C(=O)NC(C)(C)C)c2cccs2)c1 (stereo not given),-7,-9,5,-21,-22,1
OCCN(CCO)CC(O)COc1ccc(C23CC4CC(CC(C4)C2)C3)cc1 (stereo not given),21,-13,5,-10,46*,-2
CCS(=O)(=O)Nc1ccc(-c2cc(-c3ccccc3)c3cc(C)ccc3n2)cc1,·,17,32,1,-41,0
CCCCNc1nc(N)nc(-c2cc(Cl)ccc2O)n1,15,-10,11,-1,8,-1
COc1ccc2nc(NC(=O)CN(C)S(=O)(=O)c3cccs3)sc2c1,-5,-5,2,-14,-44,0
COc1cc([N+](=O)[O-])cc2cc(C(=O)N3CCN=C3c3ccccc3)c(=O)oc12,8,-3,·,·,·,8.9*
Cc1cc(C)nc(N(C#N)S(=O)(=O)c2ccccc2)n1,82*,-16,7,-13,-8,0
CCc1cc(-c2n[nH]c(C)c2Oc2ccc(C(C)C)cc2)c(O)cc1O,14,-19,14,-14,90*,0
Cc1ccc(S(=O)(=O)CC(=O)Nc2ccc(S(=O)(=O)Nc3onc(C)c3C)cc2)cc1,-8,-9,17,-2,-2,1
S=C(Nc1ccc(N2CCOCC2)cc1)Nc1ccc2nc(-c3ccco3)c(-c3ccco3)nc2c1,-19,·,3,37*,-94,3
Cc1cc(O)c(/C=N/Nc2ccc(F)cc2)c(=O)o1,·,-9,·,·,·,0
CCOC(=O)C1=C(C)N=c2s/c(=C3\C(=O)Nc4ccccc43)c(=O)n2C1c1ccc2c(c1)OCO2 (stereo not given),-24,-19,1,-10,-26,10*
CCN(CC)c1ccc(/C=C2\C(=O)c3ccc(C(=O)O)cc3C2=O)cc1,0,79*,4,3,-62,10*
O=C(O/N=C\c1ccc(N2CCCCC2)c([N+](=O)[O-])c1)c1cccc(Cl)c1,·,-1,13,-5,-48,11*
CN(C)c1ccc(N/C=C/C(=O)c2ccccc2)cc1,-13,-2,8,-13,-34,1
Cc1ccc(S(=O)(=O)N2CCC(NC(=O)OC(C)C)CC2)cc1,·,-21,·,·,·,1
O=S(=O)(c1ccccc1Br)N1CCC(O)(c2cccnc2)CC1,·,-9,·,·,·,0
O=C(COC(=O)c1ccc(Br)cc1)Nc1ccccc1Br,·,-16,·,·,·,3
Cc1ccc(O)c(C(=O)c2coc(=N)c(C(=O)NC(C)C)c2)c1,22,-3,3,-3,-71,0
O=C(NC(=S)NNC(=O)c1ccccc1O)c1ccco1,·,-17,23,82*,-58,1
O=C(CCN1C(=O)c2ccccc2S1(=O)=O)Nc1nc2c(s1)CCCC2,-4,-2,24*,-20,-37,2
CCOC(=O)CSc1nc(C)c2ccccc2n1,79*,-11,5,-8,-30,2
CCc1ccc(N2CC(C(=O)Nc3nccs3)CC2=O)cc1 (stereo not given),·,-14,35*,-1,-13,0
Cc1[nH]oc(=O)c1N=Nc1c(Cl)cccc1Cl,23,·,7,37*,2,-1
COc1ccc2c(Cl)c(-c3nnc4n3CCCCC4)sc2c1,29,-16,43*,-10,-32,-1
O=C(CSc1nnc(-c2c[nH]c3ccccc23)o1)N(Cc1ccccc1)c1ccc(F)cc1,-3,4,6,5,-54,4

# Assay outcomes as filed in PubChem.
